Consider 22 compounds from ChEMBL document CHEMBL1137311, “Peptide inhibitors of West Nile NS3 protease: SAR study of tetrapeptide aldehyde inhibitors” (J Med Chem, 2006).

The structures appear in SMILES notation. Non-standard residues stand in square brackets, D forms with d. Residues, ends and D or L forms follow the SMILES beside them. *: point of attachment. NMeR = CN[C@@H](CCCNC(=N)N)C(=O)O; NMeK = CN[C@@H](CCCCN)C(=O)O; NMeNle = CCCC[C@H](NC)C(=O)O; Phg = N[C@H](C(=O)O)c1ccccc1; dNle = CCCC[C@@H](N)C(=O)O; Nle = CCCC[C@H](N)C(=O)O; Bz = O=C(c1ccccc1)*

The nature of this experiment: Inhibition of West Nile virus NS3 protease. The procedure, abridged: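 Enzyme: WNV CF40-gly-NS3pro187 conjugate at 50 nM, preincubated with a range of inhibitor concentrations for 30 min at 37 °C. Buffer: 50 mM Tris pH 8.5 with 1 mM CHAPS. Reaction started with 20 µM Bz-nKRR-AMC. Fluorescence (ex 385/em 465 nm) followed continuously. IC50 from nonlinear fit of initial velocities, each point in duplicate within a single experiment.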
Consider `C[C@H](NC(=O)c1ccccc1)C(=O)N[C@@H](CCCCN)C(=O)N[C@@H](CCCNC(=N)N)C(=O)N[C@H](C=O)CCCNC(=N)N` (Bz-AKRR-aldehyde), for which the IC50 (in general, the concentration at which inhibition is half-maximal) worked out at 0.7 µM.

Regarding `NCCCC[C@H](NC(=O)[C@H](Cc1ccccc1)NC(=O)c1ccccc1)C(=O)N[C@@H](CCCN=C(N)N)C(=O)N[C@H](C=O)CCCN=C(N)N` (Bz-FKRR-aldehyde), the half-inhibitory concentration (IC50) is 1.2 µM.

Regarding `CCCC[C@@H](C(=O)N[C@@H](CCCCN)C(=O)N[C@@H](CCCN=C(N)N)C(=O)N[C@H](C=O)CCCN=C(N)N)N(C)C(=O)c1ccccc1` (Bz-[NMeNle]KRR-aldehyde), the 50% inhibitory concentration (IC50) is 9.3 µM.

`CCCC[C@H](NC(=O)c1ccccc1)C(=O)N[C@@H](C)C(=O)N[C@@H](CCCNC(=N)N)C(=O)N[C@H](C=O)CCCNC(=N)N` (Bz-[Nle]ARR-aldehyde) came in with an IC50 of 3.8 µM.

In the case of `CCCC[C@H](NC(=O)c1ccccc1)C(=O)N[C@@H](Cc1ccccc1)C(=O)N[C@@H](CCCNC(=N)N)C(=O)N[C@H](C=O)CCCNC(=N)N` (Bz-[Nle]FRR-aldehyde), it took 4.2 µM to reach half-maximal inhibition (IC50).

With `CCCC[C@H](NC(=O)c1ccccc1)C(=O)N[C@@H](CCCCN)C(=O)N[C@@H](C)C(=O)N[C@H](C=O)CCCN=C(N)N` (Bz-[Nle]KAR-aldehyde), half-maximal inhibition (IC50) was put at 262 µM.

In turn, `CCCC[C@H](NC(=O)c1ccccc1)C(=O)N[C@@H](CCCCN)C(=O)N[C@@H](Cc1ccccc1)C(=O)N[C@H](C=O)CCCNC(=N)N` (Bz-[Nle]KFR-aldehyde) showed a half-maximal inhibitory concentration (IC50) of 108 µM.

`CCCC[C@H](NC(=O)c1ccccc1)C(=O)N[C@@H](CCCCN)C(=O)N[C@@H](CCCCN)C(=O)N[C@H](C=O)CCCNC(=N)N` (Bz-[Nle]KKR-aldehyde) returned an IC50 of 1.9 µM.

In the case of `CCCC[C@H](NC(=O)c1ccccc1)C(=O)N[C@@H](CCCCN)C(=O)N[C@@H](CCCN=C(N)N)C(=O)N[C@@H](C)C=O` (Bz-[Nle]KRA-aldehyde), inhibition was half-maximal at 4.6 µM (IC50).

As to `CCCC[C@H](NC(=O)c1ccccc1)C(=O)N[C@@H](CCCCN)C(=O)N[C@@H](CCCNC(=N)N)C(=O)N[C@H](C=O)Cc1ccccc1` (Bz-[Nle]KRF-aldehyde), half-maximal inhibition (IC50) required 110 µM.

On to `CCCC[C@H](NC(=O)c1ccccc1)C(=O)N[C@@H](CCCCN)C(=O)N[C@@H](CCCNC(=N)N)C(=O)N[C@H](C=O)Cc1cnc[nH]1` (Bz-[Nle]KRH-aldehyde), for which the 50% inhibitory concentration (IC50) was 43.1 µM.

Turning to `CCCC[C@H](NC(=O)c1ccccc1)C(=O)N[C@@H](CCCCN)C(=O)N[C@@H](CCCNC(=N)N)C(=O)N[C@H](C=O)CCCCN` (Bz-[Nle]KRK-aldehyde), the half-inhibitory concentration (IC50) is 57.7 µM.

Consider `CCCC[C@H](NC(=O)c1ccccc1)C(=O)N[C@@H](CCCCN)C(=O)N[C@@H](CCCNC(=N)N)C(=O)N[C@H](C=O)CCCNC(=N)N` (Bz-[Nle]KRR-aldehyde), for which the IC50 turned out to be 4.1 µM.

`CCCC[C@H](NC(=O)c1ccccc1)C(=O)N[C@@H](CCCCN)C(=O)N[C@@H](CCCN=C(N)N)C(=O)N[C@H](C=O)Cc1c[nH]c2ccccc12` (Bz-[Nle]KRW-aldehyde) had an IC50 of 10 µM.

For the compound `CCCC[C@H](NC(=O)c1ccccc1)C(=O)N[C@@H](CCCCN)C(=O)N[C@@H](CCCNC(=N)N)C(=O)N[C@H](C=O)c1ccccc1` (Bz-[Nle]KR[Phg]-aldehyde), half-maximal inhibition (IC50) required 90.9 µM.

In turn, `CCCC[C@H](NC(=O)c1ccccc1)C(=O)N[C@@H](CCCCN)C(=O)N[C@@H](CCCN=C(N)N)C(=O)N[C@@H](C=O)CCCN=C(N)N` (Bz-[Nle]KR[dR]-aldehyde) displayed an IC50 of 14 µM.

As to `CCCC[C@H](NC(=O)c1ccccc1)C(=O)N[C@@H](CCCCN)C(=O)N(C)[C@@H](CCCN=C(N)N)C(=O)N[C@H](C=O)CCCN=C(N)N` (Bz-[Nle]K[NMeR]R-aldehyde), half-maximal inhibition (IC50) was put at 57.8 µM.

`CCCC[C@H](NC(=O)c1ccccc1)C(=O)N[C@@H](CCCCN)C(=O)N[C@H](CCCN=C(N)N)C(=O)N[C@H](C=O)CCCN=C(N)N` (Bz-[Nle]K[dR]R-aldehyde) showed an IC50 of 129 µM.

`CCCC[C@H](NC(=O)c1ccccc1)C(=O)N1CCC[C@H]1C(=O)N[C@@H](CCCN=C(N)N)C(=O)N[C@H](C=O)CCCN=C(N)N` (Bz-[Nle]PRR-aldehyde) displayed a half-maximal inhibitory concentration (IC50) of 14.3 µM.

`CCCC[C@H](NC(=O)c1ccccc1)C(=O)N(C)[C@@H](CCCCN)C(=O)N[C@@H](CCCN=C(N)N)C(=O)N[C@H](C=O)CCCN=C(N)N` (Bz-[Nle][NMeK]RR-aldehyde) yielded a half-maximal inhibitory concentration (IC50) of 73.6 µM.

In turn, `CCCC[C@H](NC(=O)c1ccccc1)C(=O)N[C@H](CCCCN)C(=O)N[C@@H](CCCN=C(N)N)C(=O)N[C@H](C=O)CCCN=C(N)N` (Bz-[Nle][dK]RR-aldehyde) registered an IC50 of 23.8 µM.

Regarding `CCCC[C@@H](NC(=O)c1ccccc1)C(=O)N[C@@H](CCCCN)C(=O)N[C@@H](CCCN=C(N)N)C(=O)N[C@H](C=O)CCCN=C(N)N` (Bz-[dNle]KRR-aldehyde), half-maximal inhibition (IC50) was put at 2.6 µM.
